Here are results for twelve molecules from ChEMBL document CHEMBL4152217, “Quinonoid compounds via reactions of lawsone and 2-aminonaphthoquinone with α-bromonitroalkenes and nitroallylic acetates: Structural diversity by C-ring modification and cytotoxic evaluation against cancer cells” (Eur J Med Chem, 2018).

One experiment relates to NCI-H460. Nature of the experiment: Cytotoxicity against human NCI-H460 cells assessed as reduction in cell viability after 72 hrs by MTT assay. Conditions: NCI-H460, 72 h.
A further experiment has as its system PBMC. Put plainly: Cytotoxicity against human PBMC cells assessed as reduction in cell viability after 72 hrs by MTT assay.
The next experiment deals with HCT-116. Nature of the experiment: Cytotoxicity against human HCT116 cells assessed as reduction in cell viability after 72 hrs by MTT assay. It is filed as functional, cell-based. Conditions: HCT-116, 72 h. The method, boiled down: (§1)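 MTT viability assay. Cancer lines grown in RPMI 1640 and L929 fibroblasts in DMEM, each with 10% FBS, 2 mM glutamine, penicillin/streptomycin, 37 °C, 5% CO2. PBMC were taken from healthy donors by density-gradient centrifugation, kept in RPMI with 20% FBS and stimulated with 2% phytohemagglutinin. Cells were exposed 72 h (0.01–27.32 µM). MTT 0.5 mg/mL for 3 h, absorbance read at 550 nm. IC50 with 95% CI from nonlinear regression; triplicate, ≥3 independent experiments.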

The next experiment deals with L929. Nature of the experiment: Cytotoxicity against mouse L929 cells assessed as reduction in cell viability after 72 hrs by MTT assay. Format: cell-based. Conditions: L929, 72 h. The method, boiled down:
as §1

The next experiment deals with PC-3. Put plainly: Cytotoxicity against human PC3 cells assessed as reduction in cell viability after 72 hrs by MTT assay. It is filed as functional, cell-based. Conditions: PC-3, 72 h. In outline:
as §1

The test system of a further experiment is HL-60. Nature of the experiment: Cytotoxicity against human HL60 cells assessed as reduction in cell viability after 72 hrs by MTT assay. It is filed as functional, cell-based. Conditions: HL-60, 72 h. The method, boiled down:
as §1

The test system of another experiment is SF-295. Nature of the experiment: Cytotoxicity against human SF295 cells assessed as reduction in cell viability after 72 hrs by MTT assay. Conditions: SF-295, 72 h.

Bounds are passed on as bounds.

For the molecule `Cc1ccc(-c2cn(-c3cccc(Br)c3)c3c2C(=O)c2ccccc2C3=O)cc1`, the IC50 in the experiment with NCI-H460, in the experiment on PBMC, in the experiment with HCT-116, in the experiment on L929, in the experiment on PC-3 and in the experiment with HL-60 was greater than 13.2 µM throughout. In addition, the IC50 with SF-295 is greater than 13.2 µM.

`COc1ccc(-c2cn(-c3ccc(F)cc3)c3c2C(=O)c2ccccc2C3=O)cc1`: the IC50 in the experiment with NCI-H460, in the experiment with PBMC, in the experiment with HCT-116, with L929, in the experiment on PC-3 and in the experiment with HL-60 was greater than 13.2 µM each time. For the same molecule, in the experiment on SF-295, the half-inhibitory concentration (IC50) is greater than 13.2 µM.

With `CCOC(=O)Cc1oc2c(c1-c1ccc(OC)c(OC)c1)C(=O)c1ccccc1C2=O`, the IC50 in the experiment on NCI-H460 was 7.53 µM; in the experiment on PBMC, greater than 11.9 µM; with HCT-116 it was 6.16 µM; with L929, 8.47 µM; in the experiment with PC-3, greater than 11.9 µM; in the experiment with HL-60, 3.97 µM. Further, the IC50 in the experiment on SF-295 is greater than 11.9 µM.

With `CCOC(=O)Cc1oc2c(c1-c1ccc(C)cc1)C(=O)c1ccccc1C2=O`, the IC50 in the experiment with NCI-H460, with PBMC, in the experiment on HCT-116, in the experiment on L929, with PC-3 and in the experiment on HL-60 was greater than 13.4 µM throughout. Besides, the IC50 in the experiment on SF-295 is greater than 13.4 µM.

Take `COc1ccc(-n2cc(-c3ccco3)c3c2C(=O)c2ccccc2C3=O)cc1`: the IC50 in the experiment on NCI-H460, in the experiment on PBMC, in the experiment with HCT-116, in the experiment with L929, in the experiment with PC-3 and in the experiment with HL-60 was greater than 13.5 µM each time. Moreover, the IC50 with SF-295 is greater than 13.5 µM.

As to `CCOC(=O)Cc1c(-c2ccccc2)c2c(n1-c1ccc(C)cc1)C(=O)c1ccccc1C2=O`, the IC50 with NCI-H460, with PBMC, with HCT-116, with L929, in the experiment on PC-3 and with HL-60 was greater than 11.1 µM throughout. In the experiment on SF-295, the IC50 is greater than 11.1 µM.

`COc1ccc(-n2cc(-c3ccc(C)cc3)c3c2C(=O)c2ccccc2C3=O)cc1`: the IC50 in the experiment with NCI-H460, with PBMC, with HCT-116, in the experiment with L929, in the experiment with PC-3 and in the experiment with HL-60 was greater than 12.7 µM throughout. The IC50 in the experiment with SF-295 is greater than 12.7 µM.

For the molecule `COc1ccc(-c2cn(-c3ccc(Cl)cc3)c3c2C(=O)c2ccccc2C3=O)cc1`, the IC50 with NCI-H460, with PBMC, with HCT-116, in the experiment on L929, in the experiment on PC-3 and with HL-60 was greater than 12.6 µM throughout. Further, the IC50 with SF-295 was greater than 12.6 µM.

In the case of `CCOC(=O)Cc1c(-c2ccc(OC)c(OC)c2)c2c(n1-c1ccc(Br)cc1)C(=O)c1ccccc1C2=O`, the IC50 in the experiment with NCI-H460, in the experiment on PBMC, in the experiment on HCT-116, with L929, in the experiment with PC-3 and in the experiment with HL-60 was greater than 17.4 µM throughout. Further, the IC50 with SF-295 was 6.45 µM.

With `CCOC(=O)Cc1oc2c(c1-c1ccc(OC)cc1)C(=O)c1ccccc1C2=O`, the IC50 in the experiment with NCI-H460, in the experiment on PBMC, in the experiment on HCT-116, in the experiment with L929, in the experiment with PC-3 and in the experiment on HL-60 was greater than 12.8 µM each time. The 50% inhibitory concentration (IC50) with SF-295 was greater than 12.8 µM.

On to `CCOC(=O)Cc1oc2c(c1-c1cccc3ccccc13)C(=O)c1ccccc1C2=O`, for which the IC50 with NCI-H460 is greater than 12.2 µM; with PBMC it was greater than 12.2 µM; with HCT-116, greater than 12.2 µM; in the experiment with L929, greater than 12.2 µM; in the experiment with PC-3 it was greater than 12.2 µM; in the experiment with HL-60, 6.69 µM. Also, the IC50 in the experiment with SF-295 is greater than 12.2 µM.

Turning to `CCCCn1cc(-c2ccc(Cl)cc2)c2c1C(=O)c1ccccc1C2=O`, the IC50 with HCT-116, with L929, in the experiment on PC-3 and in the experiment with HL-60 was greater than 13.8 µM in each case.
